NR2E3 ag-1: NR2E3 agonists in two-hybrid cells, primary screen, cell-based, luminescence, CHO-S, Gal4-NCOR/VP16-NR2E3; 0.35% of 360,000 active; luciferase; inhibition of corepressor binding, % at 3.98 µM;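 active = inhibition above the mean of all tested compounds plus 3 SD, cut at about 70% in these data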;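 note: higher means lower luciferase signal from less NR2E3 corepressor binding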
DAGLB inhibitor: DAGLB lipase inhibitors, primary screen, biochemical, fluorescence, HTS; inhibition, % at 5.17 µM; HEK293T DAGLB membrane lysate, EnzChek fluorogenic substrate; AID 504411, 2011; Diacylglycerol lipase-beta (Homo sapiens), Q8NCG7; 0.059% of 340,000 active; in the data active = inhibition above about 34%
Target sequence (Q8NCG7 whole entry, looked up): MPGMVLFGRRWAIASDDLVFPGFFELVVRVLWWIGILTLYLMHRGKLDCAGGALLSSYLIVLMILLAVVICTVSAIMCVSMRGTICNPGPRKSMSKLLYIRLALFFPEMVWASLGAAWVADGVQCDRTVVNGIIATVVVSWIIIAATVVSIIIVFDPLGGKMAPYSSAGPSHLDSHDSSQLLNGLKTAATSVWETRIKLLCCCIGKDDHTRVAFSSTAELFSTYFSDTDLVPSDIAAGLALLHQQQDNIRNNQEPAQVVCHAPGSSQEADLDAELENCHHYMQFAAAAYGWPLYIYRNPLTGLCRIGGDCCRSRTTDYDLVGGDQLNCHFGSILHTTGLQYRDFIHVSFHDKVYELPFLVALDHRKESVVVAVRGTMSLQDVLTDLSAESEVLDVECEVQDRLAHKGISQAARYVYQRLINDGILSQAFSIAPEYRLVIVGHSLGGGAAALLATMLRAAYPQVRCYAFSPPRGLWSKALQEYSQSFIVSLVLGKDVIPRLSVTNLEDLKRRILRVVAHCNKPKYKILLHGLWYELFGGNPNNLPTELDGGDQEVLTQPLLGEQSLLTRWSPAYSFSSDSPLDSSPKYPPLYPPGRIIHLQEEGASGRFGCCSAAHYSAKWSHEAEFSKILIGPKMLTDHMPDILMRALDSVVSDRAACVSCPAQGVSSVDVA
Vif inh: HIV Vif self-association inhibitors, primary screen, imaging, HEK293T, single point | HEK293T cells, Vif self-association by quenched fluorescence, 24 h | inhibition, % at 7.49 µM | 0.35% of 340,000 active | AID 602346, 2012; in the data active = inhibition above about 50%, passing the limit was not always enough; inconclusive = no clear call, values can overlap the other calls; inactive = below about 31%
MT1-MMP act inh: blockers of MT1-MMP proenzyme processing, primary screen, HT1080 RFP-PRO-GFP cells, GFP/RFP fluorescence; GFP/RFP ratio fluorescence, overnight; percent of plate control window, DMSO zero; GFP/RFP ratio change, % at 20 µM; 0.061% of 360,000 active; AID 651647, 2012;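 active = GFP/RFP ratio change of at least 30% with cell ATP level not reduced by more than half and red fluorescence within 50% of control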
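Material – HT1080 RFP-PRO-GFP cells · Control set – DMSO wells and RFP-L50D-GFP cells · Incubation – overnight cell settling, then overnight compound exposure, 37 °C, 5% CO2 · Compound dosing – single-point 20 µM compound, 1% DMSO · Read-out – GFP/RFP fluorescence ratio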
NR2E3 ag-2: inhibitors of NR2E3-RetCOR corepressor binding, primary screen, NR2E3 agonist project, biochemical, TR-FRET, GST-NR2E3, biotin-RetCOR | 0.12% of 320,000 active | Photoreceptor-specific nuclear receptor (Homo sapiens), Q9Y5X4 | AID 2300, 2010 | inhibition of corepressor binding, % at 4.78 µM | 1536-well;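 active = percent inhibition above the cutoff of mean plus 3 SD of all tested compounds, set per screening campaign, cut at about 20% in these data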
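Assay system: NR2E3–RetCOR corepressor complex. Quantity: 1.35 nM GST-NR2E3. Buffer or medium: pH 7.5 Tris-based buffer. Reagent: biotinylated RetCOR corepressor at 7 nM final. Schedule: 5 h at 4 °C. Detection: TR-FRET, emission read at 617 and 671 nm. Replicates: one well per compound, singlicate testing.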
HCV core dimer: inhibitors of HCV core protein dimerization, primary screen, biochemical, TR-FRET, high-throughput | inhibition, % at 5 µM | TR-FRET GST/Flag-core106 dimerization, 1536-well | 0.33% of 300,000 active;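 active = inhibition above the mean of all tested compounds plus 3 SD, set per screening campaign, cut at about 45% in these data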
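Material: Tagged HCV core106 pair (GST and Flag) | Amount: GST-core106 13.5 nM, Flag-core106 17 nM | Medium: KF-containing HEPES buffer, pH 7.45, DTT, CHAPS, BSA | Reagent: Eu donor and XL665 acceptor anti-tag antibodies | Schedule: 4 h at 22.5 °C | Technique: Time-resolved FRET, ex 340 nm, em 617 and 671 nm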
NR2E3 ag confirm: NR2E3 agonist confirmation in cells, cell-based, luminescence, CHO-S two-hybrid; shares compounds with NR2E3 ag-1; CHO-S mammalian two-hybrid NR2E3-NCOR, luciferase luminescence; inhibition, % at 3.98 µM; 51% of 2,300 active;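 active = average inhibition above a cutoff equal to the mean inhibition of all tested compounds plus one SD, cut at about 70% in these data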
GAL4-VP16 luc: GAL4-VP16 reporter modulators, confirmation, counter-screen for NR2E3 agonist project, cell-based, luminescence, CHO-S, high throughput; CHO-S GAL4-VP16 luciferase reporter; shares compounds with NR2E3 ag-1; inhibition, % at 3.98 µM; 29% of 2,300 active;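 active = mean inhibition above a cutoff equal to the average over all tested compounds plus one standard deviation, cut at about 70% in these data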;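 note: luciferase from a UAS reporter driven by GAL4-VP16 transactivation; higher means less reporter light so more repression of VP16 activity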
Large screens that a line does not name were inactive (follow-up assays come after a bar, where shown). Hits are enriched below; roughly 1.1% of the tested compounds scored in any of these assays.

CC(=O)N1c2ccc(S(=O)(=O)N3CCC(C(=O)N4CCN(c5ccc(Cl)cc5)CC4)CC3)cc2CC1C (stereo unspecified)	none | NR2E3 ag confirm 77.2 | GAL4-VP16 luc inactive
Cc1c(C)n2c(SCC(=O)N3CC(C)OC(C)C3)nnc2[nH]c1=O (stereo unspecified)	none
OC1(c2cccc(C(F)(F)F)c2)CCN(c2ncnc3c2[nH]c2ccccc23)CC1	none | NR2E3 ag confirm inactive | GAL4-VP16 luc inactive
COc1ccc(NC(C)=O)cc1S(=O)(=O)Nc1ccc(OCc2ccccc2)cc1	NR2E3 ag-1 73 | NR2E3 ag confirm 77 | GAL4-VP16 luc inactive
COc1ccc(NC(=O)Nc2ccc(Cc3ccncc3)cc2)c(OC)c1	none | NR2E3 ag confirm inactive | GAL4-VP16 luc inactive
COc1ccccc1NC(=S)NN=C(C)c1ccccn1	NR2E3 ag-1 78 (no result: NR2E3 ag-2, HCV core dimer) | NR2E3 ag confirm inactive | GAL4-VP16 luc inactive
Brc1ccc(-c2nnc3c4ccccc4nc(N4CCOCC4)n23)cc1	NR2E3 ag-1 80 | NR2E3 ag confirm inactive | GAL4-VP16 luc inactive
Clc1ccc2c(NCc3cccs3)ncnc2c1	none
Cc1cc(/C=c2\sc3nc4ccccc4n3c2=O)c(C)n1-c1ccc(C(=O)O)cc1	none (no result: NR2E3 ag-2, HCV core dimer)
O=C(NC(NNc1ccc([N+](=O)[O-])cc1)(C(F)(F)F)C(F)(F)F)c1ccccc1Cl	none
O=C(CNc1cccc(S(=O)(=O)N2CCOCC2)c1)Nc1ccc(C(F)(F)F)cc1	none | NR2E3 ag confirm inactive | GAL4-VP16 luc inactive
Cc1cccnc1Nc1nc(-c2ccccc2)cs1	none
COc1cccc(CNS(=O)(=O)c2ccc3c(c2)CC(C)N3C(=O)C2CC2)c1 (stereo unspecified)	none | NR2E3 ag confirm inactive | GAL4-VP16 luc inactive
CC(=O)Nc1cc(-c2ccc(F)cc2)cn2c(-c3ccc(S(C)(=O)=O)cc3)cnc12	none (no result: DAGLB inhibitor, NR2E3 ag-2, HCV core dimer)
O=C(COC(=O)c1cc(=O)[nH]c(=O)[nH]1)Nc1cccc(Cl)c1	none (no result: NR2E3 ag-2, HCV core dimer)
CC(C)C(C(=O)NC1CCCC1)N1CCN(c2ncccc2C#N)CC1 (stereo unspecified)	none (no result: NR2E3 ag-1, DAGLB inhibitor, Vif inh, NR2E3 ag-2, HCV core dimer)
COC(=O)Cc1c(C)c2ccc(OC3CCCCC3=O)c(C)c2oc1=O (stereo unspecified)	NR2E3 ag-1 72 | NR2E3 ag confirm inactive | GAL4-VP16 luc inactive
N=C1SCC(=O)N1c1ncc(Cc2ccc(F)cc2)s1	NR2E3 ag-1 97 | NR2E3 ag confirm inactive | GAL4-VP16 luc inactive
CC(=NNC(=S)N1CCN(C2CCCCCC2)CC1)c1ccccn1	NR2E3 ag-1 78 (no result: NR2E3 ag-2, HCV core dimer) | NR2E3 ag confirm inactive | GAL4-VP16 luc inactive
CSc1ncnc2c1ncn2CCCN1CCN(C(=O)C2CC2)CC1	none (no result: NR2E3 ag-2, HCV core dimer)
O=C(NCCCSc1ccccc1)c1cc(Br)ccc1O	NR2E3 ag-1 87 (no result: Vif inh, NR2E3 ag-2, HCV core dimer) | NR2E3 ag confirm 99 | GAL4-VP16 luc 90
Cc1ccc(-n2nc3c(=O)n(C(C)C(=O)NCc4ccc(Cl)cc4)nc(C)c3c2C)cc1 (stereo unspecified)	none
Cc1cc2ncn(S(=O)(=O)c3ccc(S(N)(=O)=O)cc3)c2cc1C	none (no result: NR2E3 ag-2, HCV core dimer)
Cc1cc(/C=c2/sc3nc4ccccc4n3c2=O)c(C)n1-c1ccccn1	NR2E3 ag-1 80 (no result: Vif inh) | NR2E3 ag confirm 84 | GAL4-VP16 luc 75
Cc1ccc(NS(=O)(=O)c2c(C)[nH]c(C)c2C(=O)N2CCCC2)cc1Cl	none (no result: MT1-MMP act inh)
CN(Cc1cnc2nc(N)nc(N)c2n1)c1ccc(C(=O)NC(CCC(=O)O)C(=O)O)cc1 (stereo unspecified)	none (no result: NR2E3 ag-2, HCV core dimer) | NR2E3 ag confirm inactive | GAL4-VP16 luc inactive
Cc1cc(/C=C2\SC(=S)NC2=O)c(C)[nH]1	none (no result: Vif inh)
COc1cnc(-c2ccccn2)nc1Oc1cccc(Cl)c1	none | NR2E3 ag confirm inactive | GAL4-VP16 luc inactive
CCOC(=O)CCCc1c[nH]c2ccccc12	none
COc1ccccc1-c1nnc(Nc2nc3c(OC)cccc3s2)o1	NR2E3 ag-1 74, Vif inh inconclusive | NR2E3 ag confirm inactive | GAL4-VP16 luc inactive
CCOC(=O)/C(C#N)=C1\SS/C(=C(/C#N)C(=O)OCC)S1	none (no result: NR2E3 ag-1, DAGLB inhibitor, Vif inh, MT1-MMP act inh)
c1ccc(-c2csc3ncnc(NCC4COc5ccccc5O4)c23)cc1 (stereo unspecified)	NR2E3 ag-1 91 | NR2E3 ag confirm 98 | GAL4-VP16 luc 89
CCOC(=O)[C@]12CCCC=C1N(CCC1=CCCCC1)C(=O)[C@H](CC(=O)NCc1ccccc1)C2	none (no result: NR2E3 ag-1, DAGLB inhibitor, Vif inh, NR2E3 ag-2, HCV core dimer)
CN(C)S(=O)(=O)c1ccc(C(=O)Nc2cc(S(=O)(=O)Nc3ccccc3Cl)ccc2N2CCCCC2)cc1	none | NR2E3 ag confirm 85 | GAL4-VP16 luc inactive
O=CN/N=C/c1c(O)ccc2ccccc12	none
CCCCNc1c(-c2ccc(OC)c(SC3CCCCC3)c2)nc2ccc(C)cn12	none (no result: NR2E3 ag-2, HCV core dimer) | NR2E3 ag confirm inactive | GAL4-VP16 luc inactive
Cn1c(SCC(=O)Nc2cccnc2Cl)nnc1-c1ccco1	none (no result: NR2E3 ag-2, HCV core dimer)
COC(=O)[C@@]12C[C@@H](CC(=O)NCCC(C)C)C(=O)N(Cc3ccc4c(c3)OCO4)C1=CCC(C)(C)C2	none (no result: NR2E3 ag-1, DAGLB inhibitor, Vif inh, NR2E3 ag-2, HCV core dimer)
Cc1cccc(N(CC(=O)NCC2CCCO2)C(=O)CNS(=O)(=O)c2ccc(Cl)cc2)c1 (stereo unspecified)	none
Cc1cc(C(=O)Nc2ccc([N+](=O)[O-])cn2)cs1	none
O=C(NC(Nc1nc2ccc([N+](=O)[O-])cc2s1)(C(F)(F)F)C(F)(F)F)c1ccccc1Cl	NR2E3 ag-1 98 | NR2E3 ag confirm 97 | GAL4-VP16 luc 90
C[C@H]1[C@H](C)CC[C@]2(C(=O)O)CC[C@]3(C)C(=CC[C@@H]4[C@@]5(C)CC[C@H](O)C(C)(C)[C@@H]5CC[C@]43C)[C@H]12	none
CCCC(=O)c1ccc(N2CCN(C(=O)c3ccccc3Br)CC2)c(F)c1	NR2E3 ag-1 84 | NR2E3 ag confirm 74 | GAL4-VP16 luc inactive

High-throughput results from PubChem.
